Measured values as given in the RNAGym collection of RNA variant scans (doi:10.1101/gad.245936.114).
This sample holds only a part of the variants without activity.

B1: tRNA (parent)
chain: CUCUCGGUAGCCAAGUUGGUUUAAGGCGCAAGACUUUAAUUUAUCACUACGAAAUCUUGAGAUCGGGCGUUCGACUCGCCCCCGGGAGAUUUUUUCCUCGAGCAA

Variants of: B1
Assay: nonsense suppression (GFP-seq) (ratio to wild type); higher = more function; SUP4oc tRNA, yeast GFP reporter sort-seq
In short: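 Yeast carrying genome-integrated SUP4oc tRNA variants from a library with ~3% random mutations were grown in raffinose/galactose medium with 80 mg/L adenine. Each strain also carried a galactose-driven GFP ochre reporter and RFP. Cells were sorted into GFP/RFP bins, and each bin was Illumina-sequenced (phred ≥30). Nonsense suppression (GFPSEQ) is the bin median GFP/RFP, weighted by each variant's estimated cell share per bin, relative to wild-type SUP4oc; variants needed ≥100 reads and ≥30 cells.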

| Variant | nonsense suppression |
| --- | --- |
| CUCUCGGUAGCCAAGUGGGUUUAAGGCGCAAGACUUUAAUUUAUCACUACGAAGUCCUGAGAUCGGGCGUUCGACUCGCCCCCGGGAGAUUUUUUCCUCGAGCAA | ≤ 0.026 |
| CUCUCGCUAGCCAAGUUGGUUUAAGGCGCAAGACGUUAAUUUAUCACUACGAAAUCUUGAGCUCGGGCGUUCGACUCGCCCCCGGGAGAUUUUUUCCUCGAGCAA | ≤ 0.026 |
| CUCUCGGUCGCCAAGUUGGUUUAAGGCGCGAGACUUUAAUUUAUCACUACGAAAUCUUGAGAUCGGGCGUUCGACUCGCCCCCGGGAGAUUUUUUCCUCGAGCAA | 0.171 |
| CUCCCGGUAGCCAAGUUGGUUUAAGGCGCAAGACUUUAAUUUAUCACUACGAAAUCUUGAGUUCGGGCGUUCGACUCGCCCCCGGGAGAUUUUUUCCUCGAGCAA | 0.272 |
| CUCUCGGUAGCCAAGUUGGUUUAAGGGGCAAGACUUUAAUUUAUCACUACGAAAUCUUGAGAUCGGGCGUUCCACUCGCCCCCGGGAGAUUUUUUCCUCGAGCAA | ≤ 0.026 |
| CUCUCGGUAGCCAAGUUGGUAUAAGGCCCAAGACUUUAAUUUAUCACUACGAAAUCUUGAGAUCGGGCGUUCGACUCGCCCCCGGGAGAUUUUUUCCUCGAGCAA | 0.495 |
| CUCUCGGUAGCCAAGUUGGUCUAAGGCGCAAGACUUUAAUUUAUCACUACGAAAUCUUGAAAUCGGGCGUUCGACUCGCCCCCGGGAGAUUUUUUCCUCGAGCAA | 0.881 |
| CUCGCGGUAGCCAAGUUGGUUUAAGGCGCAAGACUUUAAUUUAUCACUACGAAAUCUUGAUAUCGGGCGUUCGACUCGCCCCCGGGAGAUUUUUUCCUCGAGCAA | 0.804 |
| CUCUCGGUAGCCCAGUUGGUUUAAGGCGCAAGACUUUAAUUUAUCACUACGAAAUCUUGAGAUCGGGCGUUCGACUCGCCCCCGGGCGAUUUUUUCCUCGAGCAA | 0.0539 |
| CUCUCGGUAGCUUAGUUGGUUUAAGGCGCAAGACUUUAAUUUAUCACUACGAAAUCUUGAGAUCGGGCGUUCGACUCGUCCCCGGGAGAUUUUUUCCUCGAGCAA | 0.0331 |
| CUCCCGGUAGCCAAGUUGGUUUAGGGCGCAAGACUUUAAUUUAUCACUACGAAAUCUUGAGAUCGGGCGUUCGACUCGCCCCCGGGAGAUUUUUUCCUCGAGCAA | 0.31 |
| CUCUCGGUAGCCAAGUUGGUUGACGGCGCAAGACUUUAAUUUAUCACUACGAAAUCUUGAGAUCGGGCGUUCGACUCGCCCCCGGGAGAUUUUUUCCUCGAGCAA | 0.817 |
| CUCUCGGUAGCCUAGUUGGUUUAAGGCGCAAGACUUUAAUUUAUCACUACGAAAUCUUGAGAUCGGGCGUUCGACUCCCCCCCGGGAGAUUUUUUCCUCGAGCAA | 0.0621 |
| UUCUCGGUAGCCAAGUUGGUUUAAGGCGCAAGACUUUAAUUUAUCACUACGAAAUCUUGAGAUCGUGCGUUCGACUCGCCCCCGGAAGAUUUUUUCCUCGAGCAA | ≤ 0.026 |
| CUCUCGGUAGCCAAGUUGGUUUAAGGCGCAAGACUUUAAUUUAUCACUACGAAAUCUUGAGAUCGGGCGUUCGCCUCGCCUCCGGGAGAUUUUUUCCUCGAGCAA | ≤ 0.026 |
| CUCUCGGUAGCCUAGUUGGUUUAAGGCGCAAGACUUUAAUUUAUCACUACGAAAUCUUGAGAUCGGGCGUUCGACUCGCCACCGGGAGAUUUUUUCCUCGAGCAA | ≤ 0.026 |
| CUCUCGGUAGCCAAGUUGGUUUAUGGCGCAAGACUUUAAUUUAUCACUACGAAAUCUUGAAAUCGGGCGUUCGACUCGCCCCCGGGAGAUUUUUUCCUCGAGCAA | 0.124 |
| CUCUCGGUAGCCAAGUUGGUUUAAGGCGCAGGACUUUAAUUUAUCACUACGAAAUCUUGAGAUCGGGCGUACAACUUGCCCCCGGGAGAUUUUUUCCUCGAGCAA | ≤ 0.026 |
| CUCUUGGUAGCCAAGUUGGUUUAAGGCCCAAGACUUUAAUUUAUCACUACGAAAUCUUGAGAUCGGGCGUUCGACUCGCCCCCGGGAGAUUUUUUCCUCGAGCAA | 0.0292 |
| CUCUCGGGAGCCAACUUGGUUUAAGGCGCAAGACUUUAAUUUAUCACUACGAAAUCUUGAGAUCGGGCGUUCGACUCGCCCCCGGGAGAUUUUUUCCUCGAGCAA | ≤ 0.026 |
| CUCUCGGUAGCCAAGAUGGUUUAAGGCGCAAGACUUUAAUUUAUCACUACGAAAUCUUGGGAUCGGGCGUUCGACUCGCCCCCGGGAGAUUUUUUCCUCGAGCAA | 0.247 |
| CUCUCGGUAGCCAAGUUGGUUUAAGGCGCAAGACUUUAAUUUAUCACUACGAAAUCUUGUGAUCGGGCGUUCGACCCGCCCCCGGGAGAUUUUUUCCUCGAGCAA | 1.05 |
| CUCUCGGUAGCCAAGUUGGUUCAAGGCGCAAGACUUUAAUUUAUCACUACGAAAUCUUGAGAUCGGGCGCUCAACUCGCCCCCGGGAGAUUUUUUCCUCGAGCAA | ≤ 0.026 |
| CUCUCGAUAGCCAAGUUGGCUUAAGGCGCAAGACUUUAAUUUAUCACUACGAAAUCUUGAGAUCGGGCGUUCGACUCGCCCACGGAAACUUUUUUCCUCGAGCAA | ≤ 0.026 |
| CUCUGGGUAGCGAAGCUGGUUUAAGGCGCAAAACUUUAAUUUAUCACUACGAAAUCUUGAGAUCGGGCGUUCGACUCGCCCCCGGGAGAUUUUUUCCUCGAGCAA | ≤ 0.026 |
| CUCUUGGUAGCCAAGUUGGUUUAAGGCGCAAGACUUUAAUUUAUCACUACGAAAUCUUGAGAUCGGGCGUUCGACUCGCCCCCGUGAGAUUUUUUCCUCGAGCAA | 0.0303 |
| CUAUCGGUAGCCAAGUUGGUUUAAGGCGCAAGUCUUUAAUUUAUCACUACGAAAUCUUGAGAUCGGGCGUUCGACUCGCCCCCGGGAGAUUUUUUCCUCGAGCAA | ≤ 0.026 |
